Experimental data: the RNAGym collection of RNA variant scans (doi:10.1126/science.aae0568)
Fewer inactive variants are shown than the library holds.

B1: tRNA (parent)
chain: GUUCCGUUGGCGUAAUGGUAACGCGUCUCCCUCCUAAGGAGAAGACUGCGGGUUCGAGUCCCGUACGGAACG

Variants of: B1
Experiment: yeast fitness relative to wild type (ratio to wild type); higher = fitter; tRNA-Arg(CCU), competitive growth, 37 C, YPD
Method in brief: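 A pool of Saccharomyces cerevisiae strains, each with a tRNA-Arg(CCU) gene variant at the native genomic locus, was competed in YPD at 37°C for 24 hours across six parallel replicates. The variants had been chemically synthesised at a 3% per-site mutation rate over 69 sites, and gene amplicons before and after competition were read by 100-nucleotide paired-end sequencing. Darwinian fitness relative to wild type rested on changes in genotype frequencies. Genotypes required ≥ 100 starting reads, and estimates < 0.5 were set to 0.5.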
A43G G52C showed a yeast fitness of 0.643.
Work on C5U U8A G18C A20G yielded a yeast fitness of 0.537.
Variant C5A A45U A69U has a yeast fitness of 0.801.
Variant A40G A45U has a yeast fitness of 0.786.
U32C C33U A70G gave a yeast fitness of 0.681.
In the case of G25C C49U C62G C66U, the yeast fitness is reported as 0.539.
U16C C61G gave a yeast fitness of 0.63.
In the case of C5G A20C C27A G39A C61G, the yeast fitness is reported as at most 0.5.
For C5G C11A C22G A36U G63A, the yeast fitness was at most 0.5.
Variant A14G G23A G38C C46U has a yeast fitness of 0.621.
For C60G A70U, the yeast fitness was 0.624.
U2A C30U C46A U54A A57G gave a yeast fitness of at most 0.5.
In the case of C5A G38C G51A G58A, the yeast fitness is reported as 0.506.
U2C A14G G18A G41A A69C gave a yeast fitness of at most 0.5.
Variant U8G G9U C30A has a yeast fitness of at most 0.5.
Work on G10C A14U G25A C27U U53C yielded a yeast fitness of at most 0.5.
For G17U A37U A57C, the yeast fitness was at most 0.5.
Work on G39C G44C C46U yielded a yeast fitness of 0.588.
C11U G58A G63A gave a yeast fitness of 0.74.
In the case of C5G G17C G25A G51A, the yeast fitness is reported as at most 0.5.
Work on C22G A45C C49U A57U C62A yielded a yeast fitness of 0.619.
U8G U13A gave a yeast fitness of 0.56.
With C5U C11U A14G A15G G48C the yeast fitness was at most 0.5.
C60G A65G showed a yeast fitness of 0.755.
Work on U3A C22G G48A yielded a yeast fitness of 0.544.
C5A C24U A36C C66U gave a yeast fitness of at most 0.5.
In the case of A21U G52C C61U, the yeast fitness is reported as at most 0.5.
Variant U2G C22G U26C C27G C30A U32G C55G has a yeast fitness of at most 0.5.
For A14G C31G A37U A65U, the yeast fitness was 0.529.
In the case of G25A A43U U54A, the yeast fitness is reported as 0.565.
Work on U2G U13G A57G yielded a yeast fitness of 0.538.
For C5G G41C C49U, the yeast fitness was 0.543.
U2C C11A A14C C22U A45U showed a yeast fitness of at most 0.5.
For A15U C30U G52A A65U, the yeast fitness was at most 0.5.
With U13G C33G A40G C60A the yeast fitness was at most 0.5.
Work on C30G C31G yielded a yeast fitness of 0.687.
For C5U U28A G41A, the yeast fitness was 0.534.
Variant G9C A20U U28A C62U has a yeast fitness of at most 0.5.
A15U G25A G44C gave a yeast fitness of 0.566.
Work on A21G G23A A45C G52A A69C yielded a yeast fitness of 0.521.
Work on U3G C24G C49U G58A G63A yielded a yeast fitness of at most 0.5.
With C30U G50A G68A the yeast fitness was at most 0.5.
With C29U C30U U59A the yeast fitness was at most 0.5.
For C22G A42G U59A G68C, the yeast fitness was at most 0.5.
C4U C29G gave a yeast fitness of 0.608.
For C4A C31U G51A A70G, the yeast fitness was at most 0.5.
C4U C30G G51C G56U A65G gave a yeast fitness of at most 0.5.
For U2C G12A A15G C62U, the yeast fitness was at most 0.5.
U3C A20U A69G gave a yeast fitness of 0.612.
For A36G G56C, the yeast fitness was 0.686.
C5U A15G A20U A42G G63A showed a yeast fitness of at most 0.5.
In the case of U2C U32A C61A A65G, the yeast fitness is reported as at most 0.5.
With C5G U32A C62U the yeast fitness was 0.532.
C24A G41A gave a yeast fitness of 0.738.
Work on C4A C5U C22G G44C yielded a yeast fitness of at most 0.5.
For G12A G23A U35G G58A, the yeast fitness was at most 0.5.
U16C A21C C31A A37G C55A gave a yeast fitness of at most 0.5.
C5A C24U G51A gave a yeast fitness of at most 0.5.
Work on G17A G41C C46A yielded a yeast fitness of 0.68.
For C31U A42C G67A, the yeast fitness was 0.628.
Work on U3C A57C A65U yielded a yeast fitness of at most 0.5.
Variant U13C U47C G56C has a yeast fitness of 0.544.
For U19C C22U C55U C61G, the yeast fitness was at most 0.5.
In the case of C5G U35C G48C, the yeast fitness is reported as 0.571.
G9C A37C C46U U53A gave a yeast fitness of at most 0.5.
In the case of A36U U59G A65U, the yeast fitness is reported as at most 0.5.
Variant A20G C33A A37G C62A has a yeast fitness of at most 0.5.
With C27U A70C the yeast fitness was 1.03.
Variant U3A A14G G58C has a yeast fitness of 0.753.
With G56A G58C U64A A69G the yeast fitness was 0.545.
In the case of U8A G23C G56A, the yeast fitness is reported as 0.539.
In the case of G17A A20G A42U, the yeast fitness is reported as 0.644.
Work on G12A G63A G67A yielded a yeast fitness of at most 0.5.
Variant G10A A45C C49U has a yeast fitness of 0.652.
C22U A40U A57U A69U gave a yeast fitness of at most 0.5.
For C4A G17C G23C A45C, the yeast fitness was 0.527.
U3A G38A G48A gave a yeast fitness of 0.54.
For U19A C22U U32C C46U, the yeast fitness was at most 0.5.
With U54C G63A the yeast fitness was 0.701.
U8A A15C G18C C49U U64A A69U gave a yeast fitness of 0.651.
G18C U35A A45C showed a yeast fitness of 0.671.
For A20U C27G, the yeast fitness was 0.642.
U7A A42G C46G A65C showed a yeast fitness of 0.66.
C5G A15G U16A A20G U28A C30A C33A A36U A69C showed a yeast fitness of 0.578.
C5G G6C U64C gave a yeast fitness of 0.586.
C4U A45G C61G A65C A70U gave a yeast fitness of at most 0.5.
For C5A G58A, the yeast fitness was 0.909.
Work on G6A C29G C30A U64G A69C yielded a yeast fitness of at most 0.5.
C5U A20U A36U gave a yeast fitness of at most 0.5.
Variant U3C A14U A20C C30G C55U has a yeast fitness of at most 0.5.
Work on U3A C46U A69C yielded a yeast fitness of 0.76.
G12C U16A C27G A36G C46U C61U G68A showed a yeast fitness of at most 0.5.
C24U G44C G58C showed a yeast fitness of 0.995.
Variant U8C G12A C62A has a yeast fitness of at most 0.5.
With C66U G67C the yeast fitness was 0.934.
In the case of C4U G44C C46A G56C, the yeast fitness is reported as at most 0.5.
A21C G23A A37C U54C showed a yeast fitness of at most 0.5.
In the case of C22A C29G G38C A65U, the yeast fitness is reported as at most 0.5.
C11G C22A C31U A42G C66U showed a yeast fitness of at most 0.5.
For C33A A40G A42G, the yeast fitness was 0.564.
G9C C31U gave a yeast fitness of 0.676.
C30A C61A showed a yeast fitness of 0.721.
Variant C5G C11G C34U C55U G67C has a yeast fitness of at most 0.5.
Variant A14C G25A C29G A45U C62A A70C has a yeast fitness of at most 0.5.
Variant C30G C34U A57G C60U G68C has a yeast fitness of at most 0.5.
Work on C62A G67A yielded a yeast fitness of 0.817.
C27G A36C A42U C66U gave a yeast fitness of at most 0.5.
With G44A A45U C62G the yeast fitness was at most 0.5.
In the case of G9A G10A C60U A69C, the yeast fitness is reported as 0.618.
With C5G A20U U54A the yeast fitness was at most 0.5.
With C4U C5G U7C C24G A43C the yeast fitness was at most 0.5.
A15U C31A showed a yeast fitness of 0.588.
G38C G67C showed a yeast fitness of 0.748.
For C33A A37G G39C C55U, the yeast fitness was at most 0.5.
In the case of C24A U32G A37G, the yeast fitness is reported as at most 0.5.
In the case of C5G U8C C30U U54A, the yeast fitness is reported as at most 0.5.
In the case of A45C C46U G67C, the yeast fitness is reported as 0.584.
G58A A70C gave a yeast fitness of 1.01.
Work on C5U C33U C61U yielded a yeast fitness of 0.632.
Work on U3C G39A G67U yielded a yeast fitness of at most 0.5.
U26C G48A C55U gave a yeast fitness of 0.561.
G12C C30A gave a yeast fitness of 0.786.
With U13C A43G the yeast fitness was 0.984.
For U3G C66U A70U, the yeast fitness was 0.534.
In the case of U3C U19A G58C C62G A70U, the yeast fitness is reported as at most 0.5.
For U2C A37G G68C, the yeast fitness was at most 0.5.
Variant A21G G63C has a yeast fitness of 0.73.
With U28A G58U A65C the yeast fitness was at most 0.5.
Work on U19C A20U C22U C27G yielded a yeast fitness of 0.532.
Work on G18A G52A A65C yielded a yeast fitness of at most 0.5.
In the case of C24U A57C, the yeast fitness is reported as 0.601.
For C49A A65G, the yeast fitness was 0.625.
A42U G50A G63C G67A gave a yeast fitness of at most 0.5.
With C24A C55G C60G the yeast fitness was 0.528.
With C24U G41A C61G the yeast fitness was 0.587.
In the case of U32G U47G, the yeast fitness is reported as at most 0.5.
With U2G G6C U54A the yeast fitness was at most 0.5.
U2G A36U C62G G63A showed a yeast fitness of at most 0.5.
C11U G51A G63C A69U showed a yeast fitness of at most 0.5.
C11G A36C G56A A65G showed a yeast fitness of at most 0.5.
With C11U C27A G52A the yeast fitness was at most 0.5.
C5U A20G C61U showed a yeast fitness of 0.711.
G17A U54A G56C G68A showed a yeast fitness of at most 0.5.
For C11U A40U C46U G63C, the yeast fitness was at most 0.5.
Variant U26A A40U A69U has a yeast fitness of 0.699.
Variant C11G C31G A42U has a yeast fitness of 0.527.
Variant C5G C22U G56C has a yeast fitness of at most 0.5.
In the case of G56A G58C, the yeast fitness is reported as 0.95.
With U35A A36G the yeast fitness was 0.65.
With A14G U19C A20U the yeast fitness was 0.773.
For U8C G17A A40U G48A, the yeast fitness was at most 0.5.
In the case of C46U G51C C66G, the yeast fitness is reported as at most 0.5.
With U7A C22U U26C A40G A43U C49A the yeast fitness was at most 0.5.
In the case of C27G C49U U54G, the yeast fitness is reported as at most 0.5.
Variant C22U G58C C62G G63C has a yeast fitness of at most 0.5.
With G25A C55G the yeast fitness was 0.681.
G12U showed a yeast fitness of 1.04.
C22A C29G C62A A69U gave a yeast fitness of at most 0.5.
C5G A21U C29A showed a yeast fitness of 0.631.
For U13C U26G C27U C49U C66U, the yeast fitness was 0.801.
C27A C30U showed a yeast fitness of 0.7.
Variant U35C A65U has a yeast fitness of 0.739.
In the case of U28C C66U, the yeast fitness is reported as 0.907.
C5G C27U C46U U54C gave a yeast fitness of at most 0.5.
C11A C49G A69U gave a yeast fitness of 0.585.
In the case of C4U U28G A57G A69C, the yeast fitness is reported as at most 0.5.
C31G A37G C62U G63C showed a yeast fitness of 0.54.
